# Test results from article PMC10449972 (Clinical Pharmacokinetics, 2023).
# Columns and labels:
# hepatic HSD-1 [1] = details: lowest daily dose of 1 mg ABT-384, last day of dosing; cited from earlier work
# HSD-1 [2] = target: T1, HSD-1 (Homo sapiens, UniProt P28845); experiment: TMDD model component: binding of SPI-62 to its pharmacological target HSD-1; assay type: in vivo, human (healthy adults)
# Method in brief: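 Target-binding component of the simultaneous population PK/PD fit. Drug in the central compartment binds HSD-1 with a second-order association constant (Kon) to form a complex. The complex dissociates with a first-order constant (Koff). Rtotal is the total HSD-1 amount. Data were pooled plasma concentrations from single- and multiple-dose trials plus urinary HSD-1 activity from multiple-dose cohorts. Kd was derived as Koff/Kon, and IIV was exponential.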
# hepatic HSD-1 [3] = target: T2, hepatic HSD-1 (Homo sapiens, UniProt P28845); experiment: Hepatic HSD-1 activity, urinary ratio; assay type: in vivo, human (healthy adults); details: regimens as low as 0.2 mg once daily, lowest dose tested
# Method in brief: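 Healthy adults in low-dose multiple-dose cohorts were given oral test compound: 3 mg loading then 0.2 mg once daily (days 2–14); 0.4 mg once daily (days 1–14); or 0.7 or 2 mg single dose, 6-day washout, then once daily (days 7–20). First-morning urine was collected predose and on scheduled days, and steroids were measured by LC-MS/MS. Activity ratio was fitted against time-matched model-predicted plasma concentration using a sigmoid inhibitory Imax model.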
# [4] = single dose of 0.7 mg SPI-62, plasma; cited from earlier work
# HSD-1 [5] = target: T1, HSD-1; details: earlier TMDD model; cited from earlier work
# hepatic HSD-1 [6] = target: T2, hepatic HSD-1; details: cited from earlier work
# human HSD-1 = details: measured in vitro; cited from earlier work
# HSD-2 = details: cited from earlier work
# T1 sequence (P28845 whole entry): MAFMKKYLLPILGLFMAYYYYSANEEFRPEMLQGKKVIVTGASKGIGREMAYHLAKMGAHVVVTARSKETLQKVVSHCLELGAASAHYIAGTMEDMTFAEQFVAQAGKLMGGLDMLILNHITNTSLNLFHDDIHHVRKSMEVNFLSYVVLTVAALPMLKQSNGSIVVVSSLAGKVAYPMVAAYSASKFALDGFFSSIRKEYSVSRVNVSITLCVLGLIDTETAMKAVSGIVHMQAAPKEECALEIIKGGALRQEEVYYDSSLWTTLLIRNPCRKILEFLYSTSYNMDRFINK
# T2 sequence (P28845 whole entry): as above
Kd (HSD-1 [2]) [nM],"Kd, ratio of Koff and Kon (HSD-1 [2]; calculated from TMDD model estimates) [nM]",Target capacity (Rtot) expressed as amount of SPI-62 (HSD-1 [2]; corresponds to 5460 nmol),"Kon, second-order association rate constant (HSD-1 [2]; estimated, final PK/PD model) [M⁻¹ s⁻¹]",Inhibition of hepatic HSD-1 (hepatic HSD-1 [3]),Structure (SMILES),Hepatic HSD-1 inhibition (hepatic HSD-1 [1]),Average Cmax [4] [ng/mL],"Rmax, capacity of the target, estimated using PK data alone (HSD-1 [5]) [nmol]","Hepatic HSD-1 inhibition on day 6 (hepatic HSD-1 [6]; after single low dose, 6-day wash out, day 6) [%]","HSD-1 inhibition after repeated doses (hepatic HSD-1 [6]; all low dose groups (0.2 mg with 3 mg loading dose, 0.4, 0.7, 2 mg QD))","Return of urinary HSD-1 ratio to baseline (hepatic HSD-1 [6]; approximately 16 days after the last dose, lowest dose 0.2 mg)",HSD-1 inhibition (urinary HSD-1 ratio) after the first dose (hepatic HSD-1 [6]; first dose of 0.7 mg),Hepatic HSD-1 inhibition (hepatic HSD-1 [6]; following a single dose of 0.7 mg),Ki (human HSD-1) [nM],Activity on HSD-2 (HSD-2)
–,–,–,–,–,CC(C)(C(=O)NC1C2CC3CC1CC(C(N)=O)(C3)C2)N1CCN(c2ccc(C(F)(F)F)cn2)CC1 (stereo not drawn) [ABT-384],full hepatic HSD-1 inhibition,–,–,–,–,–,–,–,–,–
0.0272,0.0272,approximately 2.2 mg,2.34e+06,almost complete inhibition,Cn1c(-c2ccc(C(N)=O)cc2F)nnc1C(C)(C)Oc1c(F)cc(Cl)cc1F [SPI-62],–,0.02,6070,> 30,full HSD-1 inhibition,incomplete return,substantial HSD-1 inhibition,more than 40%,5.3,minimal activity
